Laboratory results: ChEMBL document CHEMBL1137011, “Antagonists of the calcium receptor I. Amino alcohol-based parathyroid hormone secretagogues” (J Med Chem, 2009)
Active and inactive are the calls of the source. The calls are words filed in the database; no cut-off is given here.

Key:
[1] = molecular target: T1, Extracellular calcium-sensing receptor (Homo sapiens, UniProt P41180); assay: Binding affinity to human parathyroid calcium receptor 1 expressed in HEK293 4.0-7 cells by radioligand binding assay; type: cell-based
T1 sequence (P41180 whole entry): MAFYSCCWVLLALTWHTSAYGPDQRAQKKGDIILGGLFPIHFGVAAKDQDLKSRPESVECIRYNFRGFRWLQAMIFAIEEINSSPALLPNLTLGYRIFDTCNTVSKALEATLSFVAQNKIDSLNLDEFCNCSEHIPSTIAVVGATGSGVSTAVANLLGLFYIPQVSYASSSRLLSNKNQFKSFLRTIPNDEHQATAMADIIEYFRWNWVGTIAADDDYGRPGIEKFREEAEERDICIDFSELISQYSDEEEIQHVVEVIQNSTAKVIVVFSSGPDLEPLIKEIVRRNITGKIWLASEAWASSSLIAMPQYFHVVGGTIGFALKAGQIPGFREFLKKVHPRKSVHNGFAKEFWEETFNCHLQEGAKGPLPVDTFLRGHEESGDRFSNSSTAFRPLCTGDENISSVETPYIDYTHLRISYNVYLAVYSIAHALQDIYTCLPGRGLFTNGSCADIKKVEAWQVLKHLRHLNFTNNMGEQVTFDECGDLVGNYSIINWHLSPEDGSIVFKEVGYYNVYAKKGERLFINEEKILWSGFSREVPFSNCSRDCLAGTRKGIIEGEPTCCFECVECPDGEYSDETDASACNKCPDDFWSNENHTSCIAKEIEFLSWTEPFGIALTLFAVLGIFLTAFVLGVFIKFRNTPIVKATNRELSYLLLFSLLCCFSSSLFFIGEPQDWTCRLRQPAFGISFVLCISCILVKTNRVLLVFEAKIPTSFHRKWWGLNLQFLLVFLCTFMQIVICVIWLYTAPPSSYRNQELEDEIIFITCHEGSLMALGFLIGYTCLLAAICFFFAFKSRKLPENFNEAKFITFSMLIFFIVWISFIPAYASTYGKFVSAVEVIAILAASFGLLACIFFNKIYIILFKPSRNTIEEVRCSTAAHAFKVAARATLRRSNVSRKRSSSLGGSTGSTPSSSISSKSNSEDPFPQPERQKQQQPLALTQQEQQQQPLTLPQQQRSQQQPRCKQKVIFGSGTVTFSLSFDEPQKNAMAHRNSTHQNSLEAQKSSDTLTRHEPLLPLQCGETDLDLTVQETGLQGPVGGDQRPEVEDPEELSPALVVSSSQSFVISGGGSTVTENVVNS
Procedure, shortened: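 Membranes from HEK293 4.0-7 cells stably expressing human CaR (4-10 µg) in 50 mM Tris-HCl pH 7.4, 1 mM EDTA, 3 mM MgCl2, 0.1% gelatin, 10% EtOH. Incubated with 2 nM 3H antagonist or 3H calcimimetic ligand for 30 min at 4 °C, then filtered onto PEI-treated GF/C and counted by scintillation. Nonspecific binding taken with 100-fold excess of unlabeled homologous ligand.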

[2] = Antagonist activity at human calcium receptor 1 expressed in HEK293 4.0-7 cells assessed as inhibition of extracellular calcium-induced increase in intracellular calcium level by FLIPR assay; type: functional, cell-based
Procedure, shortened: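 HEK293 cells stably expressing human CaR, seeded 15K cells/well and grown 48 h at 37 °C. Loaded 45 min at 37 °C with Fluo4 (2 µM final) and probenecid (2.5 mM final) in HBSS with 0.75 mM Ca. Compound (top 25 µM final) was added 5 min at room temperature, then EC80 CaCl challenge, with FLIPR fluorescence read for 65 s.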

[3] = molecular target: Beta-3 adrenergic receptor (Homo sapiens, UniProt P13945); assay: Binding affinity to beta3 adrenoceptor
Beta-3 adrenergic receptor, sequence (P13945 whole entry): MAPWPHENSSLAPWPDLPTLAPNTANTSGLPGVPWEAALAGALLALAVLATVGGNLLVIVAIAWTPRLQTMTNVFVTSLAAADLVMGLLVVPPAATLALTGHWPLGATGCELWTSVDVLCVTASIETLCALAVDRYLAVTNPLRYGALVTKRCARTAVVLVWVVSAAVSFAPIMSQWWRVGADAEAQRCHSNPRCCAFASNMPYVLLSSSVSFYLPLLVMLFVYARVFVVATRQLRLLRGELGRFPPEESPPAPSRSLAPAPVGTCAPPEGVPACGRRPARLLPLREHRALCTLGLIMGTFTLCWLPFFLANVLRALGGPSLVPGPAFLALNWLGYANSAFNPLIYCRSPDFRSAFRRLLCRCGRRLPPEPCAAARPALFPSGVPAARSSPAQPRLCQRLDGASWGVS

[4] = test system: Rattus norvegicus; assay: Increase of bone mass in 17-beta-estradiol-treated ovariectomized postmenopausal osteoporosis Sprague-Dawley rat model at 100 umol/kg, po for 5 weeks; type: functional, organism-based
[5] = test system: Rattus norvegicus; assay: Increase of new bone formation in ovariectomized postmenopausal osteoporosis Sprague-Dawley rat model at 100 umol/kg, po for 5 weeks; type: functional, organism-based
[6] = Volume of distribution in rat; type: ADME, organism-based; conditions: in vivo
[7] = molecular target: Cytochrome P450 2D6 (Homo sapiens, UniProt P10635); assay: Binding affinity to CYP2D6; type: ADME
Cytochrome P450 2D6, sequence (P10635 whole entry): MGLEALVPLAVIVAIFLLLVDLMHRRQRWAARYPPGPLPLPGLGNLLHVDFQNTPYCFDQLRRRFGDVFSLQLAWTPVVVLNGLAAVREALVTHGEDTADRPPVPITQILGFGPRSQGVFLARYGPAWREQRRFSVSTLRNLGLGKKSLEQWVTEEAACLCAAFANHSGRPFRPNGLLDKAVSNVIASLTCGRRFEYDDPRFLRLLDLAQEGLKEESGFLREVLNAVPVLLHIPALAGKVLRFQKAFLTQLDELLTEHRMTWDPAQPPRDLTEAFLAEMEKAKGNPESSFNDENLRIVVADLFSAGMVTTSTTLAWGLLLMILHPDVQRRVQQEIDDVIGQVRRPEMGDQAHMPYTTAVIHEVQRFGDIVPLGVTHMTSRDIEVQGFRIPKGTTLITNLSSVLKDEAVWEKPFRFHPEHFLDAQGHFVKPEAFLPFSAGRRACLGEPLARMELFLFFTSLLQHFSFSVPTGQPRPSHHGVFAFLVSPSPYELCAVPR

[8] = molecular target: Sodium-dependent serotonin transporter (Homo sapiens, UniProt P31645); assay: Binding affinity to serotonin transporter
Sodium-dependent serotonin transporter, sequence (P31645 whole entry): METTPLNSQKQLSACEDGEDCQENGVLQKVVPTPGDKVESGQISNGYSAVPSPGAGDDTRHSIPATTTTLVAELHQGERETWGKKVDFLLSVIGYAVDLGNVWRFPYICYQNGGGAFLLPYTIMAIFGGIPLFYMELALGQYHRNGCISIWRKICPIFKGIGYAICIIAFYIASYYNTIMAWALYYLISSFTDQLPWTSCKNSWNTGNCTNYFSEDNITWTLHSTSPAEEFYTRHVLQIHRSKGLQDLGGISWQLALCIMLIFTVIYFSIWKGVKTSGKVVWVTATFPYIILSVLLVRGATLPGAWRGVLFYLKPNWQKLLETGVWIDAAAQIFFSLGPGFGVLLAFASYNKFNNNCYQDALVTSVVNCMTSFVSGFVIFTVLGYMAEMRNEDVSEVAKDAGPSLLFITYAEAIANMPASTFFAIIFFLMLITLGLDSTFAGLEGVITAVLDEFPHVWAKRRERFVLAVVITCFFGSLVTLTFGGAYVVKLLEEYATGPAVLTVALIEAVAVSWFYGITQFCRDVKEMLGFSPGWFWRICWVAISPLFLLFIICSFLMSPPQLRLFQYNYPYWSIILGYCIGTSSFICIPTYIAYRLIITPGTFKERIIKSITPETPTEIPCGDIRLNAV

[9] = test system: Rattus norvegicus; assay: Increase of bone mass in ovariectomized postmenopausal osteoporosis Sprague-Dawley rat model at 5 ug/kg, po for 5 weeks; type: functional, organism-based
[10] = molecular target: Sodium-dependent dopamine transporter (Homo sapiens, UniProt Q01959); assay: Binding affinity to dopamine transporter
Sodium-dependent dopamine transporter, sequence (Q01959 whole entry): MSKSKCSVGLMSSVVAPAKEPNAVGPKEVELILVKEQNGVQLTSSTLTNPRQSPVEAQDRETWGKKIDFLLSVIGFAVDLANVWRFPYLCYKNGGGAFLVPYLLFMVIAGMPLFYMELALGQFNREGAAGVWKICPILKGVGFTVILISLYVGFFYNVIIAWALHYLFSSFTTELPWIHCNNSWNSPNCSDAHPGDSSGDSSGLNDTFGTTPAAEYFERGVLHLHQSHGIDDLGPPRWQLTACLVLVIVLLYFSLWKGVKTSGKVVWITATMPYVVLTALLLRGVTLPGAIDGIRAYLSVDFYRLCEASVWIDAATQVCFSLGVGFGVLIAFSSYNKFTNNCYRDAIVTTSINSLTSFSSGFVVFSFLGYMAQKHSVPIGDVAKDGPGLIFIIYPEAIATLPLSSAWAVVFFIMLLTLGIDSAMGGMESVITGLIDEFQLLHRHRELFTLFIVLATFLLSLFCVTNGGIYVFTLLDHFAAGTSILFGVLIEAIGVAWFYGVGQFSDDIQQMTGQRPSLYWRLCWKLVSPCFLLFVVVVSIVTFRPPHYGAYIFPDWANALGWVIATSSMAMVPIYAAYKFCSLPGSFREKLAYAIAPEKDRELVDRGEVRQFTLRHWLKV

[11] = test system: Rattus norvegicus; assay: Increase of resorption of old bone in ovariectomized postmenopausal osteoporosis Sprague-Dawley rat model at 100 umol/kg, po for 5 weeks; type: functional, organism-based
[12] = molecular target: Voltage-gated inwardly rectifying potassium channel KCNH2 (Homo sapiens, UniProt Q12809); assay: Binding affinity to human ERG
Voltage-gated inwardly rectifying potassium channel KCNH2, sequence (Q12809 whole entry): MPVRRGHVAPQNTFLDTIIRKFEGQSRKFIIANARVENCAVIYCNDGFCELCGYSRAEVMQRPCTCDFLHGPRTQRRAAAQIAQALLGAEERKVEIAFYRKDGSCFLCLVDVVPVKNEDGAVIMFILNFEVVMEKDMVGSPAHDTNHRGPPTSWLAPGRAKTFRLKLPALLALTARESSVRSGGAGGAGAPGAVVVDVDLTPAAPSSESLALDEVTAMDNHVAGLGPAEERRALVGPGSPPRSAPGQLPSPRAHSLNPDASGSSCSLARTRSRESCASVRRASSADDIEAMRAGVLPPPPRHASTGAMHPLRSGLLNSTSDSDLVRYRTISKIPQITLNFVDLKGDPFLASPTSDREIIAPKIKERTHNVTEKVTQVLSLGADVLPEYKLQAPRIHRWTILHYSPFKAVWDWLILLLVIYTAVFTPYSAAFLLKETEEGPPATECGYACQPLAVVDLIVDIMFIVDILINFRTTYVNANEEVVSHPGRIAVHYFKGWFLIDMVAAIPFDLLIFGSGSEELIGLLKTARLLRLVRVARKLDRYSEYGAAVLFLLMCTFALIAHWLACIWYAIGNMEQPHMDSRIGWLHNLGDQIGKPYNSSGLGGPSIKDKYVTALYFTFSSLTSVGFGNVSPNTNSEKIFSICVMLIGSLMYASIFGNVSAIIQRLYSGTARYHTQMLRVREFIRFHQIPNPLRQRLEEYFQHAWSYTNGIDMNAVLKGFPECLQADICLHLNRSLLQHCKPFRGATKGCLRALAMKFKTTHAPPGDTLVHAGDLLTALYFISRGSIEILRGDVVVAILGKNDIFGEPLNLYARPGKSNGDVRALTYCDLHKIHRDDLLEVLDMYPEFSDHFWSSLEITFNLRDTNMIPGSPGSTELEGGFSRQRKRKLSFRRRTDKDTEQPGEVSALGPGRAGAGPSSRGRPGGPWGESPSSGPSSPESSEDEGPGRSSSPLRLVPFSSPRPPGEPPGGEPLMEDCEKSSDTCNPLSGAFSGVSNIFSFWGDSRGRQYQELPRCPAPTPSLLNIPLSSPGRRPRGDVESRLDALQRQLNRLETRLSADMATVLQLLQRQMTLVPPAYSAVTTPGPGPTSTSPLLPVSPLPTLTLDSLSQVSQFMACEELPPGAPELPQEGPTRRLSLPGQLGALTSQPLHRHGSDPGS

[13] = Half life in rat; type: ADME, organism-based; conditions: in vivo
[14] = Oral bioavailability in rat; type: ADME, organism-based; conditions: in vivo
[15] = test system: Rattus norvegicus; assay: Increase in plasma parathyroid hormone level in normal conscious rat at 10 umol/kg, iv by immunoradiometric assay; type: functional, organism-based
Procedure, shortened: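 Normal conscious rats were given a single iv injection of 10 µmol/kg. Plasma PTH was measured over time by rat PTH(1-34) immunoradiometric assay, n = 6/group, mean ± SE.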

[16] = organism: Rattus norvegicus; assay: Clearance in rat; type: ADME, organism-based; conditions: in vivo
[17] = molecular target: Beta-2 adrenergic receptor (Homo sapiens, UniProt P07550); assay: Binding affinity to beta2 adrenoceptor
Beta-2 adrenergic receptor, sequence (P07550 whole entry): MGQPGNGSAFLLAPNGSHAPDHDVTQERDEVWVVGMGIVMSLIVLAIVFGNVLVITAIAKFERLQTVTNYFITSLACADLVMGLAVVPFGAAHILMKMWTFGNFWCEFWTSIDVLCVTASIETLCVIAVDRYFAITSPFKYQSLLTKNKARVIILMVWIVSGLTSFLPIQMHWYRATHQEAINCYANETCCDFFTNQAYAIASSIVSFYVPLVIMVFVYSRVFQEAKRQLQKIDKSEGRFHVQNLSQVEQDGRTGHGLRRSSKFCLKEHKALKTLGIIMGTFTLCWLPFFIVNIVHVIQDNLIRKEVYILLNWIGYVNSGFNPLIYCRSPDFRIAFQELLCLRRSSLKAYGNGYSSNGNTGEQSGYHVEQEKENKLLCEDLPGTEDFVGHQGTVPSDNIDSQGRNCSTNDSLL

[18] = Increase in parathyroid hormone release in bovine parathyroid cells; type: functional, cell-based; conditions: Bos taurus
[19] = test system: Rattus norvegicus; assay: Effect on net increase in bone mass in ovariectomized postmenopausal osteoporosis Sprague-Dawley rat model at 100 umol/kg, po for 5 weeks; type: functional, organism-based
[20] = molecular target: Beta-1 adrenergic receptor (Homo sapiens, UniProt P08588); assay: Binding affinity to beta-1 adrenoceptor
Beta-1 adrenergic receptor, sequence (P08588 whole entry): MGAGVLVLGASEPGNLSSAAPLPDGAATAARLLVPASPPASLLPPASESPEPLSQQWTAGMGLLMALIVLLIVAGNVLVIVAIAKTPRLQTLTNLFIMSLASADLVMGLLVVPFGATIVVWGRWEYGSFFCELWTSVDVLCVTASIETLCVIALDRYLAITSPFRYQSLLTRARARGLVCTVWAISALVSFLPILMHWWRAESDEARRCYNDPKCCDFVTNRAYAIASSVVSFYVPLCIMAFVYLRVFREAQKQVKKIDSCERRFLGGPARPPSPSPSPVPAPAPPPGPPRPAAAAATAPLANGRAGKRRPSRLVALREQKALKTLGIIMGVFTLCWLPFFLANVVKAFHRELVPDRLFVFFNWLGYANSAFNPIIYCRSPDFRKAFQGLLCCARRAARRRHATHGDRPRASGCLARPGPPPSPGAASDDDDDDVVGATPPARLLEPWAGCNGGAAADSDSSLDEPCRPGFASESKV

[21] = molecular target: Sodium-dependent noradrenaline transporter (Homo sapiens, UniProt P23975); assay: Binding affinity to norepinephrine transporter
Sodium-dependent noradrenaline transporter, sequence (P23975 whole entry): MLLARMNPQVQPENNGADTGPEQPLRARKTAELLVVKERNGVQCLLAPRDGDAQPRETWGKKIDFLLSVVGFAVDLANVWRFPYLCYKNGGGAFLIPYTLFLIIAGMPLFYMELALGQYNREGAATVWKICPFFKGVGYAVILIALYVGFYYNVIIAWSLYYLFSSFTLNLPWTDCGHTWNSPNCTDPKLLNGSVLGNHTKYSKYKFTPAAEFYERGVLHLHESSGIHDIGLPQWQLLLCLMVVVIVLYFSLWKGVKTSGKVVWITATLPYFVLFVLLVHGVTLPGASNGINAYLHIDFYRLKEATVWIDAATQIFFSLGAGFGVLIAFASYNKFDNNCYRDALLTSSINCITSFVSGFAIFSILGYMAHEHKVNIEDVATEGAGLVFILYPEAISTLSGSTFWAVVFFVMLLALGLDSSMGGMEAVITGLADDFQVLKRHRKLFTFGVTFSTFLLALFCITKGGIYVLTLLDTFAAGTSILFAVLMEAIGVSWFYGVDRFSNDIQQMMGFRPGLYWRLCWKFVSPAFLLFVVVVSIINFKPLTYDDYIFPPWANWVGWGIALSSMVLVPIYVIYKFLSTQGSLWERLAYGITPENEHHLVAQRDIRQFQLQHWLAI

[22] = Tmax in human; type: ADME, organism-based; conditions: in vivo
[23] = Clearance in men; type: ADME, organism-based; conditions: male, human, in vivo
[24] = Volume of distribution in human; type: ADME, organism-based; conditions: in vivo
[25] = Clearance in women; type: ADME, organism-based; conditions: female, human, in vivo

## COc1ccc(CCNCC(O)COc2ccccc2)cc1 (racemic)
[1]
  IC50: > 10000 nM
[2]
  IC50: > 100000 nM

## COc1ccc(C(C)(C)CNCC(O)COc2ccccc2)cc1 (racemic)
[1]
  IC50: > 10000 nM
[2]
  IC50: > 100000 nM

## CC(C)(Cc1ccc2ccccc2c1)NC[C@@H](O)COc1cccc(Cl)c1C#N.Cl
[3]
  EC50: Not Active
[4]
  Activity: Active
[5]
  Activity: Active
[6]
  Vd: 11 L/kg
[7]
  IC50: 45 nM
[1]
  IC50: 3 nM
[8]
  IC50: 2 nM
[9]
  Activity: Active
[10]
  IC50: 200 nM
[11]
  Activity: Active
[12]
  IC50: 3000 nM
[13]
  half-life: 2 h
[14]
  bioavailability: 11%
[15]
  Activity: Active
[16]
  clearance: 74 mL/min/kg
[17]
  IC50: 4300 nM
[2]
  IC50: 43 nM
[18]
  EC50: 41 nM
[19]
  Activity: Active
[20]
  EC50: Not Active
[21]
  IC50: 200 nM

## COc1ccc(CC(C)NCC(O)COc2ccccc2)cc1 (racemic)
[1]
  IC50: > 10000 nM
[2]
  IC50: > 100000 nM

## COc1ccc(CC(C)(C)NC[C@H](O)COc2cccc3[nH]c(=O)[nH]c23)cc1
[3]; read-out: EC50
  EC50: 7 nM
[7]
  IC50: 1260 nM
[1]
  IC50: 31800 nM
[8]
  IC50: 61 nM
[10]
  IC50: 1200 nM
[12]
  IC50: 11800 nM
[17]
  IC50: 1.3 nM
[2]
  IC50: 11000 nM
[20]; read-out: EC50
  EC50: 3 nM
[21]
  IC50: 600 nM

## COc1ccc(CCC(C)(C)NCC(O)COc2ccccc2)cc1 (racemic)
[1]
  IC50: 2780 nM
[2]
  IC50: 13000 nM

## COc1ccc(CC(C)(C)NCC(O)COc2cccc(Cl)c2)cc1 (racemic)
[1]
  IC50: 1000 nM
[2]
  IC50: 470 nM

## COc1ccc(CC(C)(C)NCC(O)COc2ccc3ccccc3c2)cc1 (racemic)
[1]
  IC50: 1300 nM
[2]
  IC50: 1400 nM

## COc1ccc(C(C)(C)NCC(O)COc2ccccc2)cc1 (racemic)
[1]
  IC50: > 10000 nM
[2]
  IC50: > 100000 nM

## COc1ccc(CC(C)(C)NCC(O)COc2ccccc2C#N)cc1 (racemic)
[3]; read-out: EC50
  EC50: 20 nM
[7]
  IC50: 36 nM
[1]
  IC50: 140 nM
[8]
  IC50: 21 nM
[10]
  IC50: 300 nM
[17]
  IC50: 21 nM
[2]
  IC50: 45 nM
[20]
  EC50: Not Active
[21]
  IC50: 300 nM

## CC(C)(Cc1ccccc1)NCC(O)COc1ccccc1 (racemic)
[2]
  IC50: 2300 nM

## CCCCOCC(O)CNC(C)(C)Cc1ccc(OC)cc1 (racemic)
[1]
  IC50: 3200 nM
[2]
  IC50: 2200 nM

## COc1ccc(CC(C)(C)NCC(O)COc2cccc(Cl)c2Cl)cc1 (racemic)
[3]; read-out: EC50
  EC50: 200 nM
[1]
  IC50: 200 nM
[17]
  IC50: 21 nM
[2]
  IC50: 45 nM

## COc1ccc(CC(C)(C)N(C)CC(O)COc2cccc(Cl)c2Cl)cc1 (racemic)
[1]
  IC50: 2300 nM
[2]
  IC50: > 3000 nM

## COc1ccc(CC(C)(C)NC[C@@H](O)COc2cccc(Cl)c2Cl)cc1
[3]
  EC50: Not Active
[1]
  IC50: 68 nM
[17]
  IC50: 300 nM
[2]
  IC50: 38 nM

## COc1ccc(CC(C)(C)NCC(O)COC(C)C)cc1 (racemic)
[1]
  IC50: 10000 nM
[2]
  IC50: 6400 nM

## COc1ccc(CC(C)(C)NC[C@H](O)COc2cccc(Cl)c2Cl)cc1
[3]; read-out: EC50
  EC50: 200 nM
[1]
  IC50: 300 nM
[17]
  IC50: 1 nM
[2]
  IC50: 340 nM

## COc1ccc(CC(C)(C)NCC(O)COc2ccccc2Cl)cc1 (racemic)
[1]
  IC50: 1000 nM
[2]
  IC50: 490 nM

## COc1ccc(CC(C)(C)NCC(O)COc2ccccc2OC)cc1 (racemic)
[1]
  IC50: 3500 nM
[2]
  IC50: 15600 nM

## COc1ccc(CC(C)(C)NCCCOc2cccc(Cl)c2Cl)cc1
[1]
  IC50: 930 nM
[2]
  IC50: 2500 nM

## CC[C@H](C)[C@H](NC(=O)[C@H](CCC(=O)O)NC(=O)[C@H](CO)NC(=O)[C@@H](NC(=O)[C@@H](N)CO)C(C)C)C(=O)N[C@@H](CCC(N)=O)C(=O)N[C@@H](CC(C)C)C(=O)N[C@@H](CCSC)C(=O)N[C@@H](Cc1cnc[nH]1)C(=O)N[C@@H](CC(N)=O)C(=O)N[C@@H](CC(C)C)C(=O)NCC(=O)N[C@@H](CCCCN)C(=O)N[C@@H](Cc1cnc[nH]1)C(=O)N[C@@H](CC(C)C)C(=O)N[C@@H](CC(N)=O)C(=O)N[C@@H](CO)C(=O)N[C@@H](CCSC)C(=O)N[C@@H](CCC(=O)O)C(=O)N[C@@H](CCCN=C(N)N)C(=O)N[C@H](C(=O)N[C@@H](CCC(=O)O)C(=O)N[C@@H](Cc1c[nH]c2ccccc12)C(=O)N[C@@H](CC(C)C)C(=O)N[C@@H](CCCN=C(N)N)C(=O)N[C@@H](CCCCN)C(=O)N[C@@H](CCCCN)C(=O)N[C@@H](CC(C)C)C(=O)N[C@@H](CCC(N)=O)C(=O)N[C@@H](CC(=O)O)C(=O)N[C@H](C(=O)N[C@@H](Cc1cnc[nH]1)C(=O)N[C@@H](CC(N)=O)C(=O)N[C@@H](Cc1ccccc1)C(=O)O)C(C)C)C(C)C [TERIPARATIDE]
[22]
  Tmax: ≤ 0.5 h
[23]
  clearance: 1570 mL/min
[24]
  Vd: 0.12 L/kg
[25]
  clearance: 1030 mL/min

## COc1ccc(CC(C)(C)NCC(O)COc2ccccc2)cc1 (racemic)
[1]
  IC50: 2300 nM
[2]
  IC50: 2300 nM

## COc1ccc(CC(C)(C)NCC(O)COc2cccc(Cl)c2C#N)cc1 (racemic)
[3]
  EC50: Not Active
[7]
  IC50: 76 nM
[1]
  IC50: 70 nM
[8]
  IC50: 34 nM
[10]
  IC50: 1100 nM
[12]
  IC50: 3600 nM
[17]
  IC50: 23 nM
[2]
  IC50: 38 nM
[20]
  EC50: Not Active
[21]
  IC50: 1000 nM

## COc1ccc(CC(C)(C)NCC(COc2cccc(Cl)c2Cl)OC)cc1 (racemic)
[1]
  IC50: 950 nM
[2]
  IC50: > 3000 nM

## CCCOCC(O)CNC(C)(C)Cc1ccc(OC)cc1 (racemic)
[1]
  IC50: 7000 nM
[2]
  IC50: 16000 nM
